Assay results from ChEMBL document CHEMBL4145462, “Nitrogen-containing ecdysteroid derivatives vs. multi-drug resistance in cancer: Preparation and antitumor activity of oximes, oxime ethers and a lactam” (Eur J Med Chem, 2018).

How the values were obtained:
[1] = Synergistic cytotoxicity against mouse L5178 cells expressing human ABCB1 assessed as combination index at ED50 using 15:1 test compound to doxorubicin ratio after 48 hrs by MTT-based checkerboard microplate method; type: functional
In short: (§1)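 Checkerboard microplate combinations of compound with doxorubicin at constant molar ratios. 5 × 10^4 cells/well in McCoy's 5A, 48 h at 37°C, 5% CO2. MTT added to 0.5 mg/mL final for 4 h, SDS/HCl overnight, OD read at 540 and 630 nm. Combination indices derived per ratio for 50%, 75% and 90% growth inhibition by median-effect analysis.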

[2] = Synergistic cytotoxicity against mouse L5178 cells assessed as combination index at ED50 using 150:1 test compound to doxorubicin ratio after 48 hrs by MTT-based checkerboard microplate method; type: functional; in short: as §1
[3] = Synergistic cytotoxicity against mouse L5178 cells assessed as combination index at ED75 using 75:1 test compound to doxorubicin ratio after 48 hrs by MTT-based checkerboard microplate method; type: functional; in short: as §1
[4] = Cytotoxicity against mouse L5178 cells expressing human ABCB1 after 48 hrs by MTT assay; type: functional, cell-based; settings: L5178, 48 h
In short: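 Parental mouse lymphoma L5178 and the MDR line made by pHa MDR1/A retrovirus transfection, selected with 60 µg/L colchicine. Grown in McCoy's 5A with horse serum at 37°C, 5% CO2. 5 x 10^4 cells/well, serial compound dilutions, 48 h. MTT added to 0.5 mg/mL final for 4 h, then 10% SDS in 0.01 M HCl overnight, OD read at 540 and 630 nm. IC50 taken as median cytotoxic activity (Dm) from control lanes of checkerboard plates, n=2.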

MCF7 = experiment: Antiproliferative activity against human MCF7 cells after 72 hrs by MTT assay; type: functional, cell-based; settings: MCF7, 72 h
In short: (§2)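 Cells grown in MEM with 10% FCS, 1% non-essential amino acids and 1% penicillin-streptomycin. Seeded at 5000 cells/well, exposed to 0.1–30.0 µM compound for 72 h. MTT (5 mg/ml solution) was then added for 4 h, formazan dissolved in DMSO, and absorbance read at 545 nm. Cisplatin served as positive control. IC50 came from sigmoidal dose–response fits (log inhibitor vs normalized response, variable slope).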

HeLa = experiment: Antiproliferative activity against human HeLa cells after 72 hrs by MTT assay; type: functional, cell-based; in short: as §2
[5] = Synergistic cytotoxicity against mouse L5178 cells assessed as combination index at ED90 using 150:1 test compound to doxorubicin ratio after 48 hrs by MTT-based checkerboard microplate method; type: functional; in short: as §1
[6] = Synergistic cytotoxicity against mouse L5178 cells expressing human ABCB1 assessed as combination index at ED90 using 15:1 test compound to doxorubicin ratio after 48 hrs by MTT-based checkerboard microplate method; type: functional; in short: as §1
[7] = Synergistic cytotoxicity against mouse L5178 cells assessed as combination index at ED50 using 600:1 test compound to doxorubicin ratio after 48 hrs by MTT-based checkerboard microplate method; type: functional; in short: as §1
[8] = Synergistic cytotoxicity against mouse L5178 cells expressing human ABCB1 assessed as combination index at ED90 using 3.75:1 test compound to doxorubicin ratio after 48 hrs by MTT-based checkerboard microplate method; type: functional; in short: as §1
[9] = Synergistic cytotoxicity against mouse L5178 cells expressing human ABCB1 assessed as combination index at ED75 using 15:1 test compound to doxorubicin ratio after 48 hrs by MTT-based checkerboard microplate method; type: functional; in short: as §1
[10] = Synergistic cytotoxicity against mouse L5178 cells expressing human ABCB1 assessed as combination index at ED75 using 1.875:1 test compound to doxorubicin ratio after 48 hrs by MTT-based checkerboard microplate method; type: functional; in short: as §1
[11] = Synergistic cytotoxicity against mouse L5178 cells expressing human ABCB1 assessed as combination index at ED50 using 1.875:1 test compound to doxorubicin ratio after 48 hrs by MTT-based checkerboard microplate method; type: functional; in short: as §1
[12] = Synergistic cytotoxicity against mouse L5178 cells expressing human ABCB1 assessed as combination index at ED90 using 1.875:1 test compound to doxorubicin ratio after 48 hrs by MTT-based checkerboard microplate method; type: functional; in short: as §1
[13] = Synergistic cytotoxicity against mouse L5178 cells assessed as combination index at ED50 using 18.75:1 test compound to doxorubicin ratio after 48 hrs by MTT-based checkerboard microplate method; type: functional; in short: as §1
[14] = Synergistic cytotoxicity against mouse L5178 cells assessed as combination index at ED90 using 18.75:1 test compound to doxorubicin ratio after 48 hrs by MTT-based checkerboard microplate method; type: functional; in short: as §1
[15] = Synergistic cytotoxicity against mouse L5178 cells assessed as combination index at ED75 using 18.75:1 test compound to doxorubicin ratio after 48 hrs by MTT-based checkerboard microplate method; type: functional; in short: as §1

| Compound | IC50 (MCF7) [µM] | IC50 (HeLa) [µM] | CI [1] | CI [2] | CI [3] | IC50 [4] [µM] | CI [5] | CI [6] | CI [7] | CI [8] | CI [9] | CI [10] | CI [11] | CI [12] | CI [13] | CI [14] | CI [15] |
| --- | --- | --- | --- | --- | --- | --- | --- | --- | --- | --- | --- | --- | --- | --- | --- | --- | --- |
| CC(C)(O)CC[C@H]1OC(C)(C)O[C@]1(C)[C@H]1CC=C2C3=C/C(=N\OC(C)(C)C)[C@@H]4C[C@H]5OC(C)(C)O[C@H]5C[C@]4(C)[C@H]3CC[C@@]21C | 19.3 | 26.1 | 0.89 | 0.28 | 1.03 | 65.4 | 0.84 | 0.28 | 0.83 | 0.24 | 0.27 |  |  |  |  |  |  |
| CC(C)(O)CC[C@H]1OC(C)(C)O[C@]1(C)[C@H]1CC=C2C3=C/C(=N/OC(C)(C)C)[C@@H]4C[C@H]5OC(C)(C)O[C@H]5C[C@]4(C)[C@H]3CC[C@@]21C | 17.3 | 20.7 | 0.5 | 0.34 | 0.67 | 51.2 | 0.79 | 0.33 | 0.88 | 0.23 | 0.32 |  |  |  |  |  |  |
| C=CCO/N=C1/C=C2C3=CC[C@H]([C@@]4(C)OC(C)(C)O[C@@H]4CCC(C)(C)O)[C@@]3(C)CC[C@@H]2[C@@]2(C)C[C@@H]3OC(C)(C)O[C@@H]3C[C@@H]12 | 24.2 | > 30 | 0.5 | 0.24 | 0.5 | 52.7 | 0.8 | 0.22 | 0.88 | 0.11 | 0.22 |  |  |  |  |  |  |
| C=CCO/N=C1/C=C2[C@H](CC[C@]3(C)[C@@H]([C@@]4(C)OC(C)(C)O[C@@H]4CCC(C)(C)O)CC[C@@]23O)[C@@]2(C)C[C@@H]3OC(C)(C)O[C@@H]3C[C@@H]12 | 17.2 | 17.6 | 0.17 | 0.17 | 0.83 | 49.3 | 1.31 | 0.17 |  | 0.16 | 0.16 |  |  |  | 1.05 | 1.25 | 1.13 |
| CCO/N=C1/C=C2C3=CC[C@H]([C@@]4(C)OC(C)(C)O[C@@H]4CCC(C)(C)O)[C@@]3(C)CC[C@@H]2[C@@]2(C)C[C@@H]3OC(C)(C)O[C@@H]3C[C@@H]12 | 19.6 | 30 | 0.42 | 0.21 | 0.5 | 58.9 | 0.56 | 0.18 | 1.21 | 0.1 | 0.18 |  |  |  |  |  |  |

More lines, main results first:

| IC50 (MCF7) [µM] | IC50 (HeLa) [µM] | Compound | CI [1] | CI [2] | CI [3] | IC50 [4] [µM] | CI [5] | CI [6] | CI [7] | CI [8] | CI [9] | CI [10] | CI [11] | CI [12] | CI [13] | CI [14] | CI [15] |
| --- | --- | --- | --- | --- | --- | --- | --- | --- | --- | --- | --- | --- | --- | --- | --- | --- | --- |
| 13.1 | 29.1 | CCO/N=C1/C=C2[C@H](CC[C@]3(C)[C@@H]([C@@]4(C)OC(C)(C)O[C@@H]4CCC(C)(C)O)CC[C@@]23O)[C@@]2(C)C[C@@H]3OC(C)(C)O[C@@H]3C[C@@H]12 | 0.62 | 0.18 | 0.58 | 42.2 | 0.73 | 0.19 | 0.75 | 0.13 | 0.17 | 0.17 | 0.36 | 0.1 |  |  |  |
| 18 | 15.4 | CO/N=C1/C=C2C3=CC[C@H]([C@@]4(C)OC(C)(C)O[C@@H]4CCC(C)(C)O)[C@@]3(C)CC[C@@H]2[C@@]2(C)C[C@@H]3OC(C)(C)O[C@@H]3C[C@@H]12 | 0.75 | 0.18 | 0.5 | 53.1 | 0.64 | 0.16 | 1.14 | 0.14 | 0.17 |  |  |  |  |  |  |
